The RNAGym collection of RNA variant scans (doi:10.1126/science.aae0568)
This sample holds only a part of the variants without activity.

B1: tRNA (parent)
chain: GUUCCGUUGGCGUAAUGGUAACGCGUCUCCCUCCUAAGGAGAAGACUGCGGGUUCGAGUCCCGUACGGAACG

Variants of: B1
Experiment: yeast fitness relative to wild type (ratio to wild type); higher = fitter; tRNA-Arg(CCU), competitive growth, 37 C, YPD
In short: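 For this measurement, the tRNA-Arg(CCU) gene was varied by chemical synthesis at a 3% per-site mutation rate across 69 sites, and each variant was placed at the native genomic locus in Saccharomyces cerevisiae. The pooled strains went through a 24-hour competition in YPD at 37°C in six parallel replicates, with amplicons from start and end populations read by 100-nucleotide paired-end sequencing. Darwinian fitness relative to wild type followed from the change in each genotype's frequency. Genotypes needed ≥ 100 starting reads, and estimates < 0.5 were set to 0.5.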
C24A G39A C60A C66U showed a yeast fitness of at most 0.5. Work on G6A C31G A70C yielded a yeast fitness of 0.553. Variant A43U G48C C55U has a yeast fitness of at most 0.5. With C55G U59A C62U the yeast fitness was at most 0.5. C5U G9A showed a yeast fitness of 0.972. In the case of U2G A36U C46G C62A A69C, the yeast fitness is reported as at most 0.5. Work on C31G C33U A42U yielded a yeast fitness of 0.649. Work on A14C A43G U59C C62A yielded a yeast fitness of at most 0.5. In the case of U8A G25C U35A, the yeast fitness is reported as at most 0.5. U8A C34U C55U C66A gave a yeast fitness of at most 0.5. For C29U C33G G44C U64C, the yeast fitness was at most 0.5. In the case of U3C C34G A57C, the yeast fitness is reported as 0.715. A15G G44C A57U showed a yeast fitness of at most 0.5. U7A A36U gave a yeast fitness of 0.607. Work on A43G G56C A69U yielded a yeast fitness of 0.683. Work on U3A C24G C33G C55U yielded a yeast fitness of at most 0.5. With A20U U54C G63U the yeast fitness was at most 0.5. With C30U C46U G50A A69G the yeast fitness was 0.605. C24U A45G gave a yeast fitness of 1.03. In the case of A43G C60A C66G, the yeast fitness is reported as at most 0.5. C4A C31A C33G U47A A65C gave a yeast fitness of 0.627. Variant C5U G25C C29A has a yeast fitness of at most 0.5. C27G G41A C55U gave a yeast fitness of 0.618. U2G U35G A45G C49G U59C C60U A69C gave a yeast fitness of 0.618. For A43C A45U C49G C61U, the yeast fitness was at most 0.5. Variant A14G G25A A36U G50A C62G has a yeast fitness of at most 0.5. In the case of A14G C31G, the yeast fitness is reported as 0.945. For C46A G68A A70C, the yeast fitness was 1.11. G6A G44C G50C A57G gave a yeast fitness of at most 0.5. U35A A36U G39A showed a yeast fitness of 0.567. U2A C24U A45U G67A gave a yeast fitness of at most 0.5. With U8G G25C G52C the yeast fitness was at most 0.5. Variant C30A G56A C60G has a yeast fitness of at most 0.5. U2G A40C G63A G68C gave a yeast fitness of at most 0.5. In the case of A14U A20C C27U U35C G48A C62A, the yeast fitness is reported as at most 0.5. C5U C24G U53A G63A showed a yeast fitness of at most 0.5. For U7A G18A, the yeast fitness was 0.689. Variant U7C C27U C29A G58C has a yeast fitness of at most 0.5. For A36U A40G U53A, the yeast fitness was 0.627. With C22G G23U the yeast fitness was 0.73. G10C C30G A65C G68C gave a yeast fitness of at most 0.5. U64A C66U showed a yeast fitness of 0.942. C27U A65U A70C showed a yeast fitness of 0.607. For C30U C66U A69U, the yeast fitness was 0.602. Work on G23C C27U C29U G51A yielded a yeast fitness of 0.645. In the case of C5A A14G A37G C49G C55U G56C G68A, the yeast fitness is reported as at most 0.5. Work on G25C G38C C60G yielded a yeast fitness of 0.747. U2G C62G C66U showed a yeast fitness of at most 0.5. Variant C11U U32G U53A C55U C61U has a yeast fitness of at most 0.5. With U2A C5A G52C the yeast fitness was at most 0.5. For A15G U47G, the yeast fitness was 0.782. U26G G51A showed a yeast fitness of 0.598. C34U G58C C62G G67A showed a yeast fitness of at most 0.5. For U7G A14C C30G C66U, the yeast fitness was at most 0.5. With C31U C33U A40U A45G the yeast fitness was 0.575. With U19C C31U G56A G68C the yeast fitness was at most 0.5. Work on G12A A20G A45U C49G A57U yielded a yeast fitness of at most 0.5. In the case of C11U A15C C30U A42C, the yeast fitness is reported as at most 0.5. In the case of U7A G50A C60G U64G, the yeast fitness is reported as at most 0.5. With A43G U59G the yeast fitness was 0.842. Variant A42U A57G has a yeast fitness of 0.905. U26C A36C C62A showed a yeast fitness of at most 0.5. For A15C U26C C62U, the yeast fitness was at most 0.5. For U3C G25A A37U, the yeast fitness was 0.574. For C4U C11G C34U G56A, the yeast fitness was at most 0.5. C5G A14G A36U G67A gave a yeast fitness of at most 0.5. A37G C55U showed a yeast fitness of 0.519. U8G A14C G17C C61G showed a yeast fitness of at most 0.5. C27A C61A gave a yeast fitness of 0.67. G6C A21U A36C A57G gave a yeast fitness of at most 0.5. With C5G G12C C24A C33G C49G A65G the yeast fitness was 0.573. Work on G50A C55U G67C yielded a yeast fitness of 0.563. Work on A15G G23C A43G yielded a yeast fitness of 0.54. For G41C A57G, the yeast fitness was 0.883. G12A U19G A20G U35C A40U gave a yeast fitness of at most 0.5. A14G U16G C24G U26C U47G G50C C66A gave a yeast fitness of at most 0.5. In the case of C22G C30G U47C U54C, the yeast fitness is reported as at most 0.5. For U8A C11A C27U, the yeast fitness was 0.546. Work on C22U G23A G56A yielded a yeast fitness of at most 0.5. In the case of G9C G10C C29G C46A, the yeast fitness is reported as 0.59. For C5G A40U A42G U53A U54A, the yeast fitness was at most 0.5. U26C U28C C46G C62G G67U gave a yeast fitness of at most 0.5. Variant U13A G50C has a yeast fitness of 0.653. C4G A15C gave a yeast fitness of 0.719. G6C U8C C29G C61U gave a yeast fitness of at most 0.5. In the case of C5G U26A C46U, the yeast fitness is reported as 0.96. Variant U2G U26C G56A has a yeast fitness of 0.547. Variant U7A C34A G56C has a yeast fitness of 0.541. For G50A G67C G68U, the yeast fitness was at most 0.5. Variant G56U A65G has a yeast fitness of 0.615. Work on U26C C30G G41A C60G C62U G68A yielded a yeast fitness of at most 0.5. In the case of C22G C49U, the yeast fitness is reported as 0.986. In the case of A43U G48C C60A U64A, the yeast fitness is reported as at most 0.5. C5A U13G U32A A42U G52A U54A A69C showed a yeast fitness of at most 0.5. Variant C34A C55U has a yeast fitness of 0.524. Variant C29A U35A G56A G63A has a yeast fitness of 0.525. Variant U3A G12A A15G C24U A45U has a yeast fitness of at most 0.5. With G10A A65G the yeast fitness was 0.627. U3G A15U C61A gave a yeast fitness of at most 0.5. Variant A20G A42G G58A has a yeast fitness of 0.806. Variant A15C G44C has a yeast fitness of 0.684. A14U A43G G63C showed a yeast fitness of at most 0.5. G38C A45C A57C A70U showed a yeast fitness of at most 0.5. Work on C31G A69U yielded a yeast fitness of 0.752. U7A C11A C30U U32A showed a yeast fitness of at most 0.5. Variant G9C U19C G48A C49U has a yeast fitness of 0.634. Work on U35C G44C yielded a yeast fitness of 0.88. C46U C61A showed a yeast fitness of 0.83. Work on A20U U28C C30U A43G yielded a yeast fitness of at most 0.5. In the case of C5U A36U C49G, the yeast fitness is reported as at most 0.5. C24A C27G C29G G52C C62U gave a yeast fitness of 0.567. Variant C4G C27G C34G G51A has a yeast fitness of at most 0.5. C4G C5U A40G gave a yeast fitness of 0.526. In the case of G39A A45C A65U C66U, the yeast fitness is reported as at most 0.5. With C4U G38C the yeast fitness was 0.825. In the case of U28C A40U, the yeast fitness is reported as 1.01. In the case of U35G A69C, the yeast fitness is reported as 0.592. Work on G9U G50A yielded a yeast fitness of 0.663. Work on C24U C31G U32A yielded a yeast fitness of 0.504. Variant U7A C31U A40U G67C has a yeast fitness of at most 0.5. With A14U A45U G58C the yeast fitness was at most 0.5. Work on A20C A42U A65U yielded a yeast fitness of 0.553. For G12C U47A U54C, the yeast fitness was 0.519. Work on U19C A21C yielded a yeast fitness of 1.12. Variant A14U C22A A43G has a yeast fitness of at most 0.5. Variant A36C A37U has a yeast fitness of at most 0.5. U19G G50U G58A C66U showed a yeast fitness of 0.541. For U64C G68A, the yeast fitness was 0.979. Variant C4A A20U A43U has a yeast fitness of at most 0.5. Work on C11G A36C G56A A69U yielded a yeast fitness of at most 0.5. Work on C5A G17A A40U yielded a yeast fitness of at most 0.5. A14C A20G C27U U64A G67A showed a yeast fitness of 0.566. C24U G48C C55U gave a yeast fitness of 0.614. G9C U53C C60A gave a yeast fitness of at most 0.5. With G6A C11G A45U A57G A70G the yeast fitness was at most 0.5. For C4U A43C A65U, the yeast fitness was 0.75. Work on C30U G48C A65G yielded a yeast fitness of 0.606. In the case of C24U A69G, the yeast fitness is reported as 0.998. In the case of U7C G41A A42C G50C A69U, the yeast fitness is reported as 0.556. In the case of G25A C27U A69C, the yeast fitness is reported as 0.73. In the case of G18A A20U C49G U54A G68U A69U, the yeast fitness is reported as at most 0.5. In the case of C5U A40G C49U C62U A65G, the yeast fitness is reported as at most 0.5. In the case of G6C U8G G10C A37G C62U U64A, the yeast fitness is reported as 0.504. Work on U7A A14U A20C U28C C46U G58A yielded a yeast fitness of at most 0.5. With C34A A36C C61U U64A the yeast fitness was at most 0.5. Work on U3A G44A C55U yielded a yeast fitness of at most 0.5. Variant U7A G10C G41A has a yeast fitness of at most 0.5. C4U A15C C30G A69C A70G showed a yeast fitness of at most 0.5. Variant C5U U7G C30A A65C has a yeast fitness of 1.07. With U7C A45C the yeast fitness was 0.761. In the case of A14U C27G G52A C60U, the yeast fitness is reported as at most 0.5. In the case of G41A G48C A57U A65U C66A, the yeast fitness is reported as at most 0.5. In the case of C24G U26A A65C, the yeast fitness is reported as at most 0.5. Variant C5G U16A C29U A40U A65C has a yeast fitness of at most 0.5. With U26C A57U the yeast fitness was 0.793. With C4U C24U A43G C60U C61G the yeast fitness was at most 0.5. Work on U16A G18C A20G C22U U54G C55A yielded a yeast fitness of 0.512. For C4U U47A G51C A70U, the yeast fitness was at most 0.5. With U13A U28G G50C A57U C62A the yeast fitness was 0.931. In the case of C33U G48A C60U U64G A65U A69C, the yeast fitness is reported as 0.571. Work on U3G U26A yielded a yeast fitness of 0.944. Work on U2G C33U A65C yielded a yeast fitness of at most 0.5. For C24U C61G G63C, the yeast fitness was 0.537. G10C U16G C31A U32G A45G showed a yeast fitness of at most 0.5. In the case of G23A, the yeast fitness is reported as 0.741. U19A C24G G25A C46G G52A A65C gave a yeast fitness of at most 0.5. With C5U U13A C62U A65C the yeast fitness was at most 0.5.
